From PubChem
In the library only some 5.8% were active in any assay of this set; here they are far more common.
Pf Dd2 inh – inhibitors of Plasmodium falciparum Dd2 growth; P. falciparum Dd2 growth, SYBR Green, 72 h; active compounds read low; activity change, % at 10 µM; 2.3% of 94,000 active; AID 1159554; in the data active means activity change below about -80%; inconclusive means no clear call, values can overlap the other calls
IDH1 mut inh – blocks human IDH1 R132H reductase activity. O75874. diaphorase/resazurin fluorescence, 60 min. inhibition, % at 10 µM. 0.18% of 70,000 active; in the data active means inhibition above about 34%; inconclusive means no clear call, values can overlap the other calls; inactive means below about 11%
Target sequence (O75874 whole entry R132H): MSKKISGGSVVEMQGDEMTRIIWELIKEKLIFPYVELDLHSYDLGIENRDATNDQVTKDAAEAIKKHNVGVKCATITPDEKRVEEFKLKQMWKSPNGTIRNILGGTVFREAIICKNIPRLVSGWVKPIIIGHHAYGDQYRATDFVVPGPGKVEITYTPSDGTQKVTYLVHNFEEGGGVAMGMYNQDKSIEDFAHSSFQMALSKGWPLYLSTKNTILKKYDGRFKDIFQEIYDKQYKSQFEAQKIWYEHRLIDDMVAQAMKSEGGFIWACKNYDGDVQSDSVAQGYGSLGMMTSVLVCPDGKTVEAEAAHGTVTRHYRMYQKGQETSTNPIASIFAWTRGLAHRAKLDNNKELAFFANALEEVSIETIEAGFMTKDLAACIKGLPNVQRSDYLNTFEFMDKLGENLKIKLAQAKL
T cruzi growth-1 – inhibitors of T. cruzi proliferation. T. cruzi beta-gal in NIH3T3, GalScreen luminescence, 90 h. inhibition, % at 8.34 µM. 5.9% of 77,000 active;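 active means mean inhibition above about 93%, with at least 55% of replicates each passing it, limit read from the data, passing the limit was not always enough; inconclusive means only one of those two conditions holds; inactive means neither condition holds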
GASC1 inh – inhibitors of human demethylase GASC-1 KDM4C; inhibition, % at 12.5 µM; 0.15% of 96,000 active; GST-KDM4C 2-372, H3K9me3 peptide, LANCE TR-FRET; Q9H3R0;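 active means mean replicate inhibition above about 25%, with at least 55% of replicates also reaching it, limit read from the data, passing the limit was not always enough; inconclusive means only one of those two conditions met; inactive means neither condition met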
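Compound: one test concentration per compound; Material: GST-GASC-1 enzyme fragment 2-372; Amount: GASC-1 enzyme at 10 nM final in reaction; Also added: H3K9me3 peptide substrate, Fe(II), 2-oxoglutarate; Technique: LANCE TR-FRET; Times: 30 min demethylation and 1 h detection at room temperature.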
T cruzi growth-2 – inhibitors of T. cruzi proliferation | T. cruzi beta-gal in NIH3T3, GalScreen luminescence, 90 h | inhibition, % at 8.35 µM | AID 651739 | shares compounds with T cruzi growth-1 | 72% of 5,600 active;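 active means mean replicate inhibition above about 95% and at least 55% of replicates individually reaching it, limit read from the data; inconclusive means only one of the two criteria is met; inactive means neither criterion is met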
T cruzi growth-3 – Trypanosoma cruzi proliferation inhibition | shares compounds with T cruzi growth-1 | 21% of 5,600 active | T. cruzi beta-gal in NIH3T3, GalScreen luminescence, 90 h | inhibition, % at 2.09 µM;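 active means mean inhibition above about 95%, with at least 55% of replicates also reaching it, limit read from the data; inconclusive means meets just one of the two conditions; inactive means meets neither condition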
NIH3T3 tox – NIH/3T3 (mouse) viability loss; shares compounds with T cruzi growth-1; 14% of 5,600 active; NIH/3T3 viability, CellTiter-Glo ATP luminescence, 90 h; AID 651742; cytotoxicity (signal decrease), % at 8.35 µM;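 active means mean signal decrease across replicates above about 35% based on untreated-well scatter, with enough replicates individually passing, limit read from the data; inconclusive means no rule stated though some were filed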
3T3 cytotox 2 – kills mouse NIH/3T3 fibroblasts; shares compounds with T cruzi growth-1; NIH/3T3 viability, CellTiter-Glo ATP luminescence, 90 h; inhibition, % at 24.9 µM; 56% of 5,600 active; AID 651744;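 active means mean loss of cell viability signal at or above a set limit, and enough replicates individually reaching it; inconclusive means meets only the mean limit or only the replicate share; inactive means meets neither condition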
Of the large screens only hits and unclear results are named; the others gave an inactive call (follow-up assays come after a bar, where shown).

OCCN(CCO)Cc1ccc(Cl)cc1	none (no result: Pf Dd2 inh, T cruzi growth-1, GASC1 inh)
Cc1ccc(S(=O)(=O)N(C)C[C@H]2OCCCC[C@@H](C)Oc3ccc(NC(=O)NC4CCCCC4)cc3C(=O)N([C@@H](C)CO)C[C@H]2C)cc1	T cruzi growth-1 99.8 (no result: IDH1 mut inh) | T cruzi growth-2 107.6 | T cruzi growth-3 inactive | NIH3T3 tox inactive | 3T3 cytotox 2 inactive
CC(=O)OC1CC2(C)C(CCC3C4(C)CCC(=O)C(C)C4C(O)C(=O)C32C)/C1=C(\CCC=C(C)C)C(=O)O (stereo unspecified)	none (no result: Pf Dd2 inh, T cruzi growth-1, GASC1 inh)
C[C@H](CO)N1C[C@H](C)[C@H](CN(C)Cc2ccc(-c3ccccc3)cc2)Oc2ccc(NS(=O)(=O)c3ccc(Cl)cc3)cc2C1=O	T cruzi growth-1 112.5 | T cruzi growth-2 103.5 | T cruzi growth-3 inactive | NIH3T3 tox inactive | 3T3 cytotox 2 102.6
COc1ccc(S(=O)(=O)Nc2ccc3c(c2)C(=O)N([C@@H](C)CO)C[C@H](C)[C@@H](CN(C)S(=O)(=O)c2ccc(Cl)cc2)OCCCC[C@@H](C)O3)cc1	T cruzi growth-1 98.9 | T cruzi growth-2 101.3 | T cruzi growth-3 113.9 | NIH3T3 tox inactive | 3T3 cytotox 2 35.2
CCC(=O)N1CC[C@H]2[C@H](CO)Nc3ccc(-c4ccccc4)cc3[C@H]21	none (no result: IDH1 mut inh)
Cc1ccc(C)c(S(=O)(=O)NCC(=O)Nc2ccc(F)c(Cl)c2)c1	none (no result: Pf Dd2 inh, T cruzi growth-1, GASC1 inh)
C[C@H]1CN([C@@H](C)CO)S(=O)(=O)c2ccc(-c3ccncc3)cc2O[C@@H]1CN(C)Cc1ccncc1	T cruzi growth-1 100 (no result: IDH1 mut inh) | T cruzi growth-2 96 | T cruzi growth-3 97 | NIH3T3 tox inactive | 3T3 cytotox 2 65
COc1ccccc1C#Cc1ccc2c(c1)O[C@H](CN(C)Cc1cncnc1)[C@@H](C)CN([C@H](C)CO)S2(=O)=O	none (no result: IDH1 mut inh)
C[C@@H]1CN([C@H](C)CO)C(=O)c2cccc(NC(=O)c3ccncc3)c2O[C@@H]1CN(C)Cc1ccc(C(=O)Nc2ccccc2N)cc1	T cruzi growth-1 89.8 | T cruzi growth-2 102.8 | T cruzi growth-3 inactive | NIH3T3 tox inactive | 3T3 cytotox 2 33.1
COc1ccc(S(=O)(=O)N(C)C[C@H]2OCCCC[C@H](C)Oc3ccc(NS(=O)(=O)c4ccc(C)cc4)cc3C(=O)N([C@H](C)CO)C[C@H]2C)cc1	Pf Dd2 inh -83.1, T cruzi growth-1 inconclusive (no result: IDH1 mut inh) | T cruzi growth-2 107.0 | T cruzi growth-3 inactive | NIH3T3 tox inactive | 3T3 cytotox 2 inactive
COc1cccc(-c2ccc([C@@H]3[C@H](CO)N4CCCCN(C(=O)NC(C)C)C[C@@H]34)cc2)c1	T cruzi growth-1 101.8 (no result: IDH1 mut inh) | T cruzi growth-2 105.4 | T cruzi growth-3 inactive | NIH3T3 tox inactive | 3T3 cytotox 2 48.0
C[C@@H]1CN([C@H](C)CO)C(=O)Cc2cc(NS(=O)(=O)c3ccc(F)cc3)ccc2O[C@H]1CN(C)Cc1ccc(Cl)c(Cl)c1	none
COc1cccc(S(=O)(=O)N2CCCCN3[C@H](CO)[C@H](c4ccc(-c5ccncc5)cc4)[C@@H]3C2)c1	T cruzi growth-1 113 (no result: IDH1 mut inh) | T cruzi growth-2 109 | T cruzi growth-3 104 | NIH3T3 tox inactive | 3T3 cytotox 2 inactive
CN(C)CCNc1oc(COc2ccc(Br)cc2)nc1C#N	none (no result: Pf Dd2 inh, T cruzi growth-1, GASC1 inh)
COc1cccc(S(=O)(=O)N2CCCCN3[C@H](CO)[C@@H](c4ccc(-c5cccnc5)cc4)[C@H]3C2)c1	none (no result: IDH1 mut inh)
Cc1ccc(S(=O)(=O)N(C)C[C@@H]2OCCCC[C@H](C)Oc3ccc(NC(=O)NC4CCCCC4)cc3C(=O)N([C@@H](C)CO)C[C@@H]2C)cc1	Pf Dd2 inh -83.2, T cruzi growth-1 101.5 | T cruzi growth-2 106.5 | T cruzi growth-3 inactive | NIH3T3 tox inactive | 3T3 cytotox 2 inactive
CCc1cnc(N2[C@H](C#N)[C@H](c3ccc(C4=CCCCC4)cc3)[C@H]2CO)s1	none (no result: IDH1 mut inh, GASC1 inh)
